Tests used:
Hepatitis C virus [1] = assay: Antiviral activity against Hepatitis C virus genotype 1b infected in […] cell by cell-based HCV replicon assay in presence of 10% fetal bovine serum; format: functional, organism-based, Hepacivirus hominis
Procedure, shortened: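 Stable genotype 1b (con1) replicon cell line HB1, assayed in medium with 10% fetal bovine serum.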

Hepatitis C virus [2] = assay: Antiviral activity against Hepatitis C virus containing NS3/4a ps37 sequence by transient cell-base protease activity; format: functional, organism-based, Hepacivirus hominis
Procedure, shortened: (§1)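 Transient cell-based phenotype assay of protease activity, using NS3/4A sequences cloned from plasma of HCV-infected patients. EC50s were determined.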

[3] = Inhibition of Hepatitis C virus genotype 2a NS3/4A protease activity; set-up: species or system Hepatitis C virus subtype 2a
Procedure, shortened: (§2)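 Recombinant NS3/4A protease was expressed in and purified from E. coli. Inhibition was measured by a time-resolved, internally quenched fluorescence assay at low enzyme concentration. Kis were reported.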

Neutrophil elastase = biological target: T1, Neutrophil elastase (Homo sapiens, UniProt P08246); assay: Inhibition of human Neutrophil elastase 2
T1 sequence (P08246 whole entry): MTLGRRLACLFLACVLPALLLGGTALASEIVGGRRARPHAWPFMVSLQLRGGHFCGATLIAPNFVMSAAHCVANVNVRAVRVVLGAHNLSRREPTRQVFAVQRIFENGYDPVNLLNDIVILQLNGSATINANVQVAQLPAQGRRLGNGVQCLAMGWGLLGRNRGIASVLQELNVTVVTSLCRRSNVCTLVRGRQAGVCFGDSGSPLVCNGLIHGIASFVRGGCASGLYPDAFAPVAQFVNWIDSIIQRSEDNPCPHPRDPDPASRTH

Hepatitis C virus [4] = assay: Antiviral activity against Hepatitis C virus containing NS3/4a ps41 sequence by transient cell-base protease activity; format: functional, organism-based, Hepacivirus hominis; procedure, shortened: as §1
[5] = Inhibition of human Chymotrypsin
Hepatitis C virus [6] = assay: Antiviral activity against Hepatitis C virus containing NS3/F43S protease mutant activity by TaqMan-based assay; format: functional, organism-based, Hepacivirus hominis
[7] = AUC (0-24 hrs) in dog at 5 mg/kg, po by LC/MS/MS analysis; format: ADME, organism-based, Canis lupus familiaris; set-up: time < 24 hr, dose 5 mg/kg, route oral; conditions: plasma
Procedure, shortened: (§3)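 Dosed orally as a solution in polyethylene glycol 400 (2.0 ml/kg), with n = 3. EDTA plasma was centrifuged off and held at −70°C. Drug levels were determined by LC/MS/MS following protein precipitation.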

Cathepsin F = biological target: T2, Cathepsin F (Homo sapiens, UniProt Q9UBX1); assay: Inhibition of human Cathepsin F
T2 sequence (Q9UBX1 whole entry): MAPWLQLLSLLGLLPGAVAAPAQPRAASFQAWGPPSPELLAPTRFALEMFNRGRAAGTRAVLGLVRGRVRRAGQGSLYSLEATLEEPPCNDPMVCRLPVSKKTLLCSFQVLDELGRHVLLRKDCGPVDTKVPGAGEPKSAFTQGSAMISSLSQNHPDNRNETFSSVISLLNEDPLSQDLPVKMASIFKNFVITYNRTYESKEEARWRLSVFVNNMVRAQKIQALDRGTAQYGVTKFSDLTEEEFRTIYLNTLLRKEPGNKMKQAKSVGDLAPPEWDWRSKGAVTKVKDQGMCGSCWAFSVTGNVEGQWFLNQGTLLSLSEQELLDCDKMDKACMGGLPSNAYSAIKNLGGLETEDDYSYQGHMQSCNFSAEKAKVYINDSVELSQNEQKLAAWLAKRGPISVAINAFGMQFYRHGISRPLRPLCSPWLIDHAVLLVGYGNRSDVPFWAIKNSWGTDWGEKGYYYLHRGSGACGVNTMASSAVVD

[8] = Volume of distribution in dog at 2 mg/kg, iv by LC/MS/MS analysis; format: ADME, organism-based, Canis lupus familiaris; set-up: dose 2 mg/kg, route intravenous; conditions: in vivo
Procedure, shortened: (§4)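 Fasted animals received an IV bolus in DMSO at 1.0 ml/kg for rats and 0.1 ml/kg for dogs and rhesus monkeys, at 2 mg/kg; n = 3 per species. Blood was drawn into EDTA tubes at set times, and plasma was separated by centrifugation and stored at −70°C. Drug was quantified by LC/MS/MS after protein precipitation.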

Hepatitis C virus [9] = assay: Antiviral activity against Hepatitis C virus containing NS3/4a ps20 sequence by transient cell-base protease activity; format: functional, organism-based, Hepacivirus hominis; procedure, shortened: as §1
Serine protease 1 = Serine protease 1 (Homo sapiens, UniProt P07477); assay: Inhibition of human Trypsin activity
Serine protease 1, sequence (P07477 whole entry): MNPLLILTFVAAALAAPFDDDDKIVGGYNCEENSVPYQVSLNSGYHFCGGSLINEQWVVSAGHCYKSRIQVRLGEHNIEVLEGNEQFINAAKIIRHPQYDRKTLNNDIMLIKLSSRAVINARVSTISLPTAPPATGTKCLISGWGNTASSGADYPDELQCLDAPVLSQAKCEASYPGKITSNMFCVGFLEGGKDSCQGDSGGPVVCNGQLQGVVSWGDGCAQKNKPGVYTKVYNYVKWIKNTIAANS

[10] = AUC (0-24 hrs) in dog at 2 mg/kg, iv by LC/MS/MS analysis; format: ADME, organism-based, Canis lupus familiaris; set-up: time < 24 hr, dose 2 mg/kg, route intravenous; conditions: plasma
Procedure, shortened: (§5)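 Fasted animals received an intravenous bolus in DMSO at 1.0 ml/kg (rat), 0.1 ml/kg (dog) or 0.1 ml/kg (rhesus), with n = 3. Blood was drawn into EDTA tubes, and plasma was separated by centrifugation and stored at −70°C. Drug was quantified by LC/MS/MS after protein precipitation.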

Hepatitis C virus [11] = assay: Antiviral activity against Hepatitis C virus containing NS3/4a ps32 sequence by transient cell-base protease activity; format: functional, organism-based, Hepacivirus hominis; procedure, shortened: as §1
[12] = Cmax in rhesus monkey at 5 mg/kg, po by LC/MS/MS analysis; format: ADME, organism-based, Macaca mulatta; set-up: dose 5 mg/kg, route oral; conditions: in vivo; procedure, shortened: as §3
[13] = Inhibition of Hepatitis C virus genotype 2b NS3/4A protease activity; set-up: species or system Hepatitis C virus subtype 2b; procedure, shortened: as §2
Hepatitis C virus [14] = assay: Antiviral activity against Hepatitis C virus containing NS3/4a ps33 sequence by transient cell-base protease activity; format: functional, organism-based, Hepacivirus hominis; procedure, shortened: as §1
[15] = Volume of distribution in rhesus monkey at 2 mg/kg, iv by LC/MS/MS analysis; format: ADME, organism-based, Macaca mulatta; set-up: dose 2 mg/kg, route intravenous; conditions: in vivo; procedure, shortened: as §4
Hepatitis C virus [16] = assay: Antiviral activity against Hepatitis C virus containing NS3/D168Y protease mutant activity by TaqMan-based assay; format: functional, organism-based, Hepacivirus hominis
Hepatitis C virus [17] = assay: Antiviral activity against Hepatitis C virus containing NS3/4a ps30 sequence by transient cell-base protease activity; format: functional, organism-based, Hepacivirus hominis; procedure, shortened: as §1
[18] = Plasma clearance in rat at 2 mg/kg, iv by LC/MS/MS analysis; format: ADME, organism-based; set-up: dose 2 mg/kg, route intravenous; procedure, shortened: as §4
[19] = Metabolic stability in dog liver assessed as drug level at 5 mg/kg, po after 24 hrs by LC/MS/MS analysis; format: ADME, organism-based, Canis lupus familiaris; set-up: dose 5 mg/kg, route oral; conditions: read-out: Drug uptake
Procedure, shortened: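 Single oral dose in polyethylene glycol 400 (2.0 ml/kg). A liver biopsy (~200 μl) was taken under sedation and homogenized in 4 volumes of deionized water. Drug was quantified by LC/MS/MS after protein precipitation.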

Cathepsin S = Cathepsin S (Homo sapiens, UniProt P25774); assay: Inhibition of human Cathepsin S
Cathepsin S, sequence (P25774 whole entry): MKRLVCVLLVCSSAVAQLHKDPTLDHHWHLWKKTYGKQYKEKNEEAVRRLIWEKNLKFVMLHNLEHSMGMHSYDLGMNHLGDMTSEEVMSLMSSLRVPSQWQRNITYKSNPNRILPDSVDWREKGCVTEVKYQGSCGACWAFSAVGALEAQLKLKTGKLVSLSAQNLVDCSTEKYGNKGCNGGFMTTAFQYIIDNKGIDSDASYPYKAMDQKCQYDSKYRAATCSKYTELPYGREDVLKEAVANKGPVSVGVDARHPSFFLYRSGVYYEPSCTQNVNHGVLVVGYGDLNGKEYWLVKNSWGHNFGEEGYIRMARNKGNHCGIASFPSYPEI

[20] = test system: Hepatitis C virus genotype 1b; assay: Antiviral activity against Hepatitis C virus genotype 1b containing NS3/con1 protease mutant by TaqMan-based assay; conditions: subtype 1b
[21] = AUC (0-24 hrs) in rhesus monkey at 2 mg/kg, iv by LC/MS/MS analysis; format: ADME, organism-based, Macaca mulatta; set-up: time < 24 hr, dose 2 mg/kg, route intravenous; conditions: plasma; procedure, shortened: as §5
Hepatitis C virus [22] = assay: Antiviral activity against Hepatitis C virus containing NS3/4a H77 sequence by transient cell-base protease activity; format: functional, organism-based, Hepacivirus hominis
Hepatitis C virus [23] = assay: Antiviral activity against Hepatitis C virus containing NS3/4a ps40 sequence by transient cell-base protease activity; format: functional, organism-based, Hepacivirus hominis; procedure, shortened: as §1
[24] = Half life in rat at 2 mg/kg, iv by LC/MS/MS analysis; format: ADME, organism-based; set-up: dose 2 mg/kg, route intravenous; conditions: in vivo; procedure, shortened: as §5
Hepatitis C virus [25] = assay: Antiviral activity against Hepatitis C virus genotype 1b infected in […] cell by cell-based HCV replicon assay in presence of 50% normal human serum; format: functional, organism-based, Hepacivirus hominis
Procedure, shortened: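 Stable genotype 1b (con1) replicon cell line HB1, assayed in the presence of 50% normal human serum.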

Procathepsin L = Procathepsin L (Homo sapiens, UniProt P07711); assay: Inhibition of human Cathepsin L
Procathepsin L, sequence (P07711 whole entry): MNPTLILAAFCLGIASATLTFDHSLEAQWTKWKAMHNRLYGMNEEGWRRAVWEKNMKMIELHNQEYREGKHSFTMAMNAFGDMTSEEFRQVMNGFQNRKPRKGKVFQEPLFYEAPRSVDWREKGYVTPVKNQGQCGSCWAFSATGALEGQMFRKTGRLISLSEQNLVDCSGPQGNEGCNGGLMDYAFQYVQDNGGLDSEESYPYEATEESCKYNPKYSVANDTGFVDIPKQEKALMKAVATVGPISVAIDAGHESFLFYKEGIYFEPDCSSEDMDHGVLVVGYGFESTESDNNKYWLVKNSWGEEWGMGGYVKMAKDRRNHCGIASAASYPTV

CC[C@@H]1C[C@]1(NC(=O)[C@@H]1C[C@@H]2CN1C(=O)[C@H](C(C)(C)C)NC(=O)OCC(C)(C)CCCCc1cccc3c1CN(C3)C(=O)O2)C(=O)NS(=O)(=O)C1CC1 [VANIPREVIR]
EC50 (Hepatitis C virus [1]): 5 nM
EC50 (Hepatitis C virus [2]): 6.5 nM
Ki [3]: 1 nM
IC50 (Neutrophil elastase): > 10000 nM
EC50 (Hepatitis C virus [4]): 19 nM
IC50 [5]: 520 nM
EC50 (Hepatitis C virus [6]): 7.8 nM
AUC(0-t) at 24 h [7]: 1.2 µM·h
IC50 (Cathepsin F): > 10000 nM
Vd [8]: 0.3 L/kg
EC50 (Hepatitis C virus [9]): 2.9 nM
IC50 (Serine protease 1): > 10000 nM
AUC(0-t) at 24 h [10]: 4.1 µM·h
EC50 (Hepatitis C virus [11]): 3.8 nM
Cmax [12]: 10 nM
Ki [13]: 1.4 nM
EC50 (Hepatitis C virus [14]): 9.5 nM
Vd [15]: 0.4 L/kg
EC50 (Hepatitis C virus [16]): 430 nM
EC50 (Hepatitis C virus [17]): 27 nM
clearance [18]: 74 mL/min/kg
concentration at 24 h [19]: 600 nM
IC50 (Cathepsin S): > 10000 nM
EC50 [20]: 1.6 nM
AUC(0-t) at 24 h [21]: 2.5 µM·h
EC50 (Hepatitis C virus [22]): 4.5 nM
EC50 (Hepatitis C virus [23]): 2.9 nM
half-life [24]: 54 min
EC50 (Hepatitis C virus [25]): 13 nM
IC50 (Procathepsin L): > 10000 nM

— ChEMBL document CHEMBL1240347, “MK-7009, a potent and selective inhibitor of hepatitis C virus NS3/4A protease” (Antimicrob Agents Chemother, 2010)
